viability, differential viability (reversal) and inhibition data for 18 compounds are collected here from PubChem BioAssay.

The structures appear in SMILES notation. Activity calls are given as the source filed them.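 How the source made its calls, unless noted: active means viability at or under a set limit in both replicates, limit being median viability minus 3 SD (cut at about 48% in these data, passing the limit was not always enough); inconclusive means at or under the limit in just one replicate; inactive means at or above the limit in both replicates.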

Assay [1] is described as follows: reduced viability of SK-BR-3 breast cancer cells – cell-based, 24 h, human, pilot screen (AID 572;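 active means viability at or below 10% of carrier control in both of two separate runs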;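 further: compound exposure lasted between 18 and 24 h rather than exactly 24 h; 100% = carrier-treated control wells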). Particulars: SK-BR-3 viability, CellTiter-Glo luminescence, at 10 µM, stronger effect = lower value. Background: ATP-based viability assays read luminescence as a measure of living cells.
Assay [2] is described as follows: HUVEC growth inhibition – cell-based, human, primary screen (AID 575;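 active means viability at or below 30% in both replicate assays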;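 further: 100% = median of untreated cell wells with 0.1% DMSO on each plate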). The conditions noted are these: HUVEC proliferation, CellTiter-Glo luminescence, 72 h; at 10 µM; stronger effect = lower value. In short, it runs like this: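 Assay system: primary human umbilical vein endothelial cells / Buffer or medium: endothelial basal medium with 2% FBS plus growth supplements / Compound dosing: one dose, 10 µM final, 0.1% DMSO / Timing: 72 h treatment at 37 °C / Signal: CTG luminescence / Benchmarks: 32 DMSO-only cell-control wells (high), 32 MePR drug-control wells (low) per plate / Plate: collagen-coated 384-well format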

The nature of assay [3]: H69AR cell proliferation blockers – human, duplicate replicates, primary screen (AID 580).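 Further: 100% = mean luminescence of untreated wells and 0% = no signal.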 Particulars: H69AR lung tumor cells viability, ATP luminescence, 72 h; at 10 µM; stronger effect = lower value.
The nature of assay [4]: MRP1 drug-resistance reversers in H69AR cells – cell-based, doxorubicin co-treatment, pilot screen (AID 601;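 active means viability loss from added drug above about 55%, and viability with drug at most 40%, in both replicates, limit read from the data, passing the limit was not always enough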). The conditions noted are these: CellTiter-Glo, 72 h, at 10 µM; for differential viability (reversal): stronger effect = higher value.
Assay [5] in a line: yeast transport mutant growth inhibition pilot in 384-well plates, post-Golgi transport modulator project (AID 636; in the data active means inhibition above about 31%). The conditions noted are these: absorbance 615 nm, about 18 h, stronger effect = higher value.
Assay [6] is described as follows: growth suppression of yeast trafficking mutant, preliminary HTS, modulators of trafficking downstream of Golgi apparatus project, 1536-format plate, OD 615 nm (AID 637; in the data active means inhibition above about 30%). Particulars: yeast transport mutant growth, absorbance 615 nm, 18 h; stronger effect = higher value.
Setting [7] is: H69AR cells + 2 uM doxorubicin, measured here: viability with 2 uM doxorubicin, stronger effect = lower value.
[8] abbreviates: H69AR cells, compound alone cytotoxicity.

For orientation: viability means a read-out of living cells in per cent, often relative to untreated cells. As usually defined, the inhibition is the relative decrease from the control value, in per cent. As to `CC1CCCC(C)N1C(=O)CSc1nnc(-c2cccs2)o1` (centres undefined), the viability in assay [1] is 92% (inactive); in assay [2], 106% (inactive); in assay [3] it was 95.1% (inactive); in assay [4] (setting [7]), 96.8%; in assay [4] (setting [8]) it was 95.1%. In assay [4] (H69AR cells + 2 uM doxorubicin), the differential viability (reversal) was -1.69% (inactive). The figures for the inhibition in assay [5] and in assay [6] were 0.54% (inactive) and -3.09% (inactive), respectively.

Regarding `CCCc1nc(NCc2ccncc2)c2nnn(Cc3ccccc3F)c2n1`, the viability in assay [1] is 99% (inactive); in assay [2], 107% (inactive); in assay [3], 54.5% (inactive); in assay [4] (setting [7]), 45.9%; in assay [4] (setting [8]), 54.5%. The differential viability (reversal) in assay [4] (H69AR cells + 2 uM doxorubicin) is 8.61% (inactive). The inhibition in assay [5] is -1.37% (inactive); in assay [6], -3.39% (inactive).

Turning to `O=c1oc2cc(O)ccc2c2oc3cc(O)ccc3c12`, the viability in assay [1] was 108% (inactive); in assay [2] it was 85.1% (inactive); in assay [3] it was 99.4% (inactive); in assay [4] (setting [7]) it was 92.8%; in assay [4] (setting [8]) it was 99.4%. For the same compound, in assay [4] (H69AR cells + 2 uM doxorubicin), the differential viability (reversal) is 6.57% (inactive). For the same compound, the inhibition was -5.19% (inactive) in assay [5] and 5.17% (inactive) in assay [6].

In the case of `COc1ccc(S(=O)(=O)Nc2ccccc2SC)cc1C`, the viability in assay [1] was 94% (inactive); in assay [2], 87.8% (inactive); in assay [3], 87% (inactive); in assay [4] (setting [7]) it was 95.5%; in assay [4] (setting [8]), 87%. In assay [4] (H69AR cells + 2 uM doxorubicin), the differential viability (reversal) is -8.52% (inactive). Besides, the inhibition was -6.99% (inactive) in assay [5] and 0% (inactive) in assay [6].

As to `CCn1nnnc1SCC(=O)N1c2ccccc2CCc2ccccc21`, the viability was 86% (inactive) in assay [1]; 99.1% (inactive) in assay [2]; 86.7% (inactive) in assay [3]; 92.6% in assay [4] (setting [7]); 86.7% in assay [4] (setting [8]). The differential viability (reversal) in assay [4] (H69AR cells + 2 uM doxorubicin) is -5.9% (inactive). Also, the inhibition in assay [5] was -9.07% (inactive); in assay [6], -0.18% (inactive).

As for `Cc1nnc(SCc2cccc(Oc3ccccc3)c2)n1N`, the viability in assay [1] is 74% (inactive); in assay [2], 89.3% (inactive); in assay [3], 99.6% (inactive); in assay [4] (setting [7]), 94.4%; in assay [4] (setting [8]) it was 99.6%. Besides, the differential viability (reversal) in assay [4] (H69AR cells + 2 uM doxorubicin) is 5.25% (inactive). For the same compound, the results for the inhibition in assay [5] and in assay [6] were -5.89% (inactive) and 6.18% (inactive), respectively.

`Cn1c(-c2ccccc2)cnc1SCc1nc2ccccc2c(=O)[nH]1`: the viability was 107% (inactive) in assay [1]; 105% (inactive) in assay [2]; 101% (inactive) in assay [3]; 82.5% in assay [4] (setting [7]); 101% in assay [4] (setting [8]). Further, the differential viability (reversal) in assay [4] (H69AR cells + 2 uM doxorubicin) is 18.1% (inactive). Besides, the inhibition in assay [5] is -2.53% (inactive); in assay [6] it was 4.18% (inactive).

`CCOC(=O)Cn1nnc(-c2ccc(SC)cc2)n1`: the viability in assay [1] is 96% (inactive); in assay [2], 100% (inactive); in assay [3] it was 98% (inactive); in assay [4] (setting [7]), 92.3%; in assay [4] (setting [8]), 98%. For the same compound, the differential viability (reversal) in assay [4] (H69AR cells + 2 uM doxorubicin) was 5.72% (inactive). Moreover, the inhibition is -8.38% (inactive) in assay [5] and -4.36% (inactive) in assay [6].

With `CCn1c(SCC(=O)c2ccc(C)cc2)nnc1-c1ccoc1C`, the viability was 89% (inactive) in assay [1]; 114% (inactive) in assay [2]; 108% (inactive) in assay [3]; 99.2% in assay [4] (setting [7]); 108% in assay [4] (setting [8]). Moreover, in assay [4] (H69AR cells + 2 uM doxorubicin), the differential viability (reversal) was 8.75% (inactive). Besides, the values for the inhibition in assay [5] and in assay [6] were -5.14% (inactive) and 0.36% (inactive), respectively.

For the compound `C=CCN1C(=O)CS/C1=N/c1nccs1`, the viability in assay [1] is 65% (inactive); in assay [2] it was 96.5% (inactive); in assay [3], 98.4% (inactive); in assay [4] (setting [7]), 97%; in assay [4] (setting [8]), 98.4%. The differential viability (reversal) in assay [4] (H69AR cells + 2 uM doxorubicin) was 1.4% (inactive). For the same compound, the figures for the inhibition in assay [5] and in assay [6] were -8.9% (inactive) and -1.13% (inactive), respectively.

For `CCOc1ccccc1OCCCCN1CCCC1`, the viability in assay [1] was 87% (inactive); in assay [2] it was 109% (inactive); in assay [3], 91.5% (inactive); in assay [4] (setting [7]), 89.4%; in assay [4] (setting [8]) it was 91.5%. For the same compound, the differential viability (reversal) in assay [4] (H69AR cells + 2 uM doxorubicin) was 2.1% (inactive). Moreover, the values for the inhibition in assay [5] and in assay [6] were -2.21% (inactive) and -1.97% (inactive), respectively.

On to `O=C(c1csc2ccccc12)N1CCCCCC1`, for which the viability is 109% (inactive) in assay [1]; 83.7% (inactive) in assay [2]; 104% (inactive) in assay [3]; 93.9% in assay [4] (setting [7]); 104% in assay [4] (setting [8]). The differential viability (reversal) in assay [4] (H69AR cells + 2 uM doxorubicin) is 9.99% (inactive). Further, the inhibition was -1.51% (inactive) in assay [5] and -3.87% (inactive) in assay [6].

Consider `c1ccc(Cn2ncc3c2ncn2c(-c4ccncc4)nnc32)cc1`, for which the viability in assay [1] is 99% (inactive); in assay [2] it was 95.3% (inactive); in assay [3], 95% (inactive); in assay [4] (setting [7]), 96.9%; in assay [4] (setting [8]), 95%. In assay [4] (H69AR cells + 2 uM doxorubicin), the differential viability (reversal) was -1.95% (inactive). For the same compound, the inhibition was -8.77% (inactive) in assay [5] and -6.77% (inactive) in assay [6].

Regarding `c1ccc2c(-c3nc(-c4ccncc4)no3)cccc2c1`, the viability in assay [1] was 56% (inactive); in assay [2] it was 86.4% (inactive); in assay [3], 102% (inactive); in assay [4] (setting [7]) it was 96.3%; in assay [4] (setting [8]), 102%. Besides, in assay [4] (H69AR cells + 2 uM doxorubicin), the differential viability (reversal) was 5.25% (inactive). For the same compound, the inhibition is -5.89% (inactive) in assay [5] and 10.6% (inactive) in assay [6].

As to `O=C(CCN1C(=O)c2ccccc2C1=O)N1CCN(C(=O)c2ccccc2)CC1`, the viability was 106% (inactive) in assay [1]; 108% (inactive) in assay [2]; 101% (inactive) in assay [3]; 92.3% in assay [4] (setting [7]); 101% in assay [4] (setting [8]). For the same compound, the differential viability (reversal) in assay [4] (H69AR cells + 2 uM doxorubicin) is 8.3% (inactive). Besides, the results for the inhibition in assay [5] and in assay [6] were -3.25% (inactive) and 4.59% (inactive), respectively.

Take `CN1CCN(C(=O)NC2CCCN2S(=O)(=O)c2ccc(Cl)cc2)CC1` (centres undefined): the viability in assay [1] is 100% (inactive); in assay [2] it was 96.4% (inactive); in assay [3] it was 88.9% (inactive); in assay [4] (setting [7]), 89.6%; in assay [4] (setting [8]), 88.9%. Moreover, the differential viability (reversal) in assay [4] (H69AR cells + 2 uM doxorubicin) was -0.73% (inactive). Moreover, the figures for the inhibition in assay [5] and in assay [6] were -1.1% (inactive) and -4.68% (inactive), respectively.

On to `CCN(CC)CCOC(=O)C1(C2CCCCC2)CCCCC1`, for which the viability in assay [1] is 114% (inactive); in assay [2] it was 72.7% (inactive); in assay [3] it was 86.3% (inactive); in assay [4] (setting [7]), 83.2%; in assay [4] (setting [8]) it was 86.3%. In addition, the differential viability (reversal) in assay [4] (H69AR cells + 2 uM doxorubicin) is 3.1% (inactive). Also, the inhibition in assay [5] was -2.6% (inactive); in assay [6], -3.33% (inactive).

`COC(=O)c1nnn(-c2ccccc2)c1N`: the viability in assay [1] was 103% (inactive); in assay [2], 100% (inactive); in assay [3] it was 103% (inactive); in assay [4] (setting [7]), 105%; in assay [4] (setting [8]), 103%. For the same compound, in assay [4] (H69AR cells + 2 uM doxorubicin), the differential viability (reversal) is -1.73% (inactive). Further, the inhibition in assay [5] is -1.82% (inactive); in assay [6] it was 3.61% (inactive).
